Source: ChEMBL document CHEMBL3822410, “Novel substituted isoxazole FXR agonists with cyclopropyl, hydroxycyclobutyl and hydroxyazetidinyl linkers: Understanding and improving key determinants of pharmacological properties” (Bioorg Med Chem Lett, 2016)
Values after ≈ are worked out from the molar mass of the structure shown. Active and inactive are the calls of the source. The rule behind the calls is not given here.

Legend:
Bile acid receptor [1] = molecular target: T1, Bile acid receptor (Homo sapiens, UniProt Q96RI1); assay: Agonist activity at GST-tagged FXR LBD (187 to 472 residues) (unknown origin) assessed as FXR interaction with b-CPSSHSSLTERHKILHRLLQEGSPS-COOH by FRET assay
T1 sequence (Q96RI1 whole entry): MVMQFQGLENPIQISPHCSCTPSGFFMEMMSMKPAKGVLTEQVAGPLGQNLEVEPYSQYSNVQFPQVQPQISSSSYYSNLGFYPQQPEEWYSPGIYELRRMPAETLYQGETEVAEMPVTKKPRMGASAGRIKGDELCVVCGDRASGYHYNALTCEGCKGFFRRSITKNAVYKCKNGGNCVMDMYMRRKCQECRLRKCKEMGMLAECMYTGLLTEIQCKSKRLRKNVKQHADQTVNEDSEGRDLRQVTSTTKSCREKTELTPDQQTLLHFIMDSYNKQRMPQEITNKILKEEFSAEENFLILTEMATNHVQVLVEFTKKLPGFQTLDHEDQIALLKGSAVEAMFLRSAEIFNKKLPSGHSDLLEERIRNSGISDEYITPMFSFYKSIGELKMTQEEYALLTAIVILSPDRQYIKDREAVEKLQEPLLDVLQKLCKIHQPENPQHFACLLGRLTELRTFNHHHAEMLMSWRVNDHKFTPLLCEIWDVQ

[2] = molecular target: T2, Bile acid receptor (Homo sapiens) (UniProt Q96RI1); assay: Agonist activity at GST-tagged FXR LBD (187 to 472 residues) (unknown origin) assessed as FXR interaction with b-CPSSHSSLTERHKILHRLLQEGSPS-COOH by FRET assay relative to GW4064
T2 sequence (whole entry): T1 sequence (Q96RI1 whole entry)

Bile acid receptor [3] = molecular target: T1, Bile acid receptor; assay: Agonist activity at C-terminal Gal4-tagged human FXR (187 to 472 residues) expressed in HEK-293 cells co-expressing pFRluc by mammalian one hybrid assay; type: cell-based, HEK293
Summary of the method: (§1)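 Transient transfection of HEK293 cells with Gal4 DBD–human FXR LBD (187–472) chimera under CMV promoter plus pFRluc Gal4-driven firefly luciferase reporter. Cells treated with serial compound dilutions. EC50 from at least three experiments; efficacy is extrapolated maximum signal of the dose-response, GW4064 set to 100%.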

[4] = molecular target: T2, Bile acid receptor (Homo sapiens); assay: Agonist activity at C-terminal Gal4-tagged human FXR (187 to 472 residues) expressed in HEK-293 cells co-expressing pFRluc by mammalian one hybrid assay relative to GW4064; type: cell-based; settings: HEK293; summary of the method: as §1
[5] = Permeability of the compound assessed as compound influx measured after 16 hrs by PAMPA assay; type: ADME
Summary of the method: (§2)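 PAMPA, 16 h at rt. Flux = [C_acceptor/(C_donor + C_acceptor)] × 100 × 2. Membrane enrichment = C_membrane × 2/(C_acceptor + C_donor), membrane phase extracted into a volume equal to the acceptor or donor compartment.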

[6] = Permeability of the compound assessed as compound enrichment in membrane compartment measured after 16 hrs by PAMPA assay relative to control; type: ADME; summary of the method: as §2
Mus musculus [7] = assay: Reduction in total cholesterol level in high fat diet enriched with cholesterol fed C57BL/6J mouse plasma at 10 mg/kg, po through gavage for 10 days measured after 4 hrs of final dosage relative to vehicle treated-control; type: functional, organism-based
Summary of the method: (§3)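 C57BL/6J mice pre-fed and kept on high fat diet (60% kcal fat) with 1% (w/w) cholesterol; 10 mg/kg by oral gavage for 10 days. Plasma total cholesterol and triglycerides taken at sacrifice 4 h after final dose, expressed as % change versus vehicle group.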

[8] = Oral bioavailability in C57BL/6J mouse at 5 mg/kg; type: ADME, organism-based; settings: in vivo
Summary of the method: (§4)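 Mice dosed 5 mg/kg orally and 1 mg/kg intravenously; bioavailability from both arms, all other parameters (AUC, Cmax, T1/2, Cl/F, Vd/F) calculated from the oral arm.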

[9] = Half life in C57BL/6J mouse at 5 mg/kg, po and 1 mg/kg, iv; type: ADME, organism-based; settings: in vivo; summary of the method: as §4
[10] = Apparent oral clearance in C57BL/6J mouse at 5 mg/kg; type: ADME, organism-based; settings: in vivo; summary of the method: as §4
[11] = Apparent oral volume of distribution in C57BL/6J mouse at 5 mg/kg; type: ADME, organism-based; settings: in vivo; summary of the method: as §4
[12] = AUC in C57BL/6J mouse at 5 mg/kg, po and 1 mg/kg, iv; type: ADME, organism-based; settings: in vivo; summary of the method: as §4
[13] = Cmax in C57BL/6J mouse at 5 mg/kg, po and 1 mg/kg, iv; type: ADME, organism-based; settings: in vivo; summary of the method: as §4
Mus musculus [14] = assay: Reduction in total triglyceride level in high fat diet enriched with cholesterol fed C57BL/6J mouse plasma at 10 mg/kg, po through gavage for 10 days measured after 4 hrs of final dosage relative to vehicle treated-control; type: functional, organism-based; summary of the method: as §3
[15] = Aqueous solubility of the compound; type: physicochemical; settings: buffer

Compound | EC50 (Bile acid receptor [1]) [nM] | Efficacy [2] [%] | EC50 (Bile acid receptor [3]) [nM] | Efficacy [4] [%] | permeability [5] [%] | fold change (FC) [6] | bioavailability [8] [%] | half-life [9] [min] | CL/F [10] [mL/min/kg] | Vd/F [11] [L/kg] | AUC [12] [ng·h/mL] | Cmax [13] [ng/mL] | solubility [15] [µM] | Activity (Mus musculus [7]) | Activity (Mus musculus [14])
Cn1nc(C(=O)O)c2ccc(C3CC3c3ccc(OCc4c(-c5c(Cl)cccc5Cl)noc4C4CC4)cc3Cl)cc21 (racemic) | 13 | 104 | 14 | 84 | – | – | – | – | – | – | – | – | – | – | –
CS(=O)(=O)NC(=O)c1ccc([C@@H]2C[C@H]2c2ccc(OCc3c(-c4c(Cl)cccc4Cl)noc3C3CC3)cc2Cl)cc1 | 48 | 94 | 44 | 81 | – | – | – | – | – | – | – | – | – | – | –
O=C(O)c1cccc(N2CC(O)(c3ccc(OCc4c(-c5c(Cl)cccc5Cl)noc4C4CC4)cc3Cl)C2)c1 | 54 | 97 | – | 94 | 27 | 40 | – | – | – | – | – | – | – | – | –
CC(C)n1nc(C(=O)O)cc1[C@@H]1C[C@H]1c1ccc(OCc2c(-c3c(Cl)cccc3Cl)noc2C2CC2)cc1Cl | 4 | 101 | 4 | 79 | – | – | – | – | – | – | – | – | – | – | –
O=C(O)c1ccc([C@@H]2C[C@H]2c2ccc(OCc3c(-c4c(Cl)cccc4Cl)noc3C3CC3)cc2Cl)cc1 | 80 | 99 | 47 | 89 | – | – | – | – | – | – | – | – | – | – | –
O=C(O)c1cccc([C@H]2C[C@](OCCO)(c3ccc(OCc4c(-c5c(Cl)cccc5Cl)noc4C4CC4)cc3Cl)C2)c1 | 373 | 97 | 377 | 68 | – | – | – | – | – | – | – | – | – | – | –
O=C(O)c1ccc([C@H]2C[C@](O)(c3ccc(OCc4c(-c5c(Cl)cccc5Cl)noc4C4CC4)cc3Cl)C2)cc1 | 24 | 105 | 63 | 71 | 21 | 9 | 41 | 66 | 190 | 3.9 | 180 | 96 | 192 (≈ 112 µg/mL) | – | –
O=C(O)CNC(=O)c1ccc(C2CC2c2ccc(OCc3c(-c4c(Cl)cccc4Cl)noc3C3CC3)cc2Cl)cc1 (racemic) | 150 | 100 | 209 | 58 | – | – | – | – | – | – | – | – | – | – | –
CC(C)n1nc(C(=O)O)cc1C1CC1c1ccc(OCc2c(-c3c(Cl)cccc3Cl)noc2C2CC2)cc1Cl (racemic) | 7 | 102 | 6 | 81 | 29 | 22 | 11 | 48 | 83 | 5.5 | 110 | 160 | 158 (≈ 92.7 µg/mL) | Active | Active
O=C(O)c1ccc([C@H]2C[C@@H]2c2ccc(OCc3c(-c4c(Cl)cccc4Cl)noc3C3CC3)cc2Cl)cc1 [PX-102] | 1090 | 100 | 186 | 71 | – | – | – | – | – | – | – | – | – | – | –
O=C(O)c1cncc(C2CC2c2ccc(OCc3c(-c4c(Cl)cccc4Cl)noc3C3CC3)cc2Cl)c1 (stereo not given) | 10 | 103 | 14 | 73 | – | – | – | – | – | – | – | – | 165 (≈ 91.7 µg/mL) | – | –
O=C(NCCS(=O)(=O)O)c1ccc(C2CC2c2ccc(OCc3c(-c4c(Cl)cccc4Cl)noc3C3CC3)cc2Cl)cc1 (racemic) | 76 | 98 | 1370 | 34 | – | – | – | – | – | – | – | – | – | – | –
Clc1cc(OCc2c(-c3c(Cl)cccc3Cl)noc2C2CC2)ccc1C1CC1c1ccc(-c2nnn[nH]2)nc1 (stereo not given) | 131 | 101 | 111 | 79 | – | – | – | – | – | – | – | – | – | – | –
O=C(O)c1ccc(C2CC2c2ccc(OCc3c(-c4c(Cl)cccc4Cl)noc3C3CC3)cc2Cl)cn1 (stereo not given) | 66 | 101 | 57 | 68 | – | – | – | – | – | – | – | – | – | – | –
Cn1nc(C(=O)O)c2ccc([C@H]3C[C@](O)(c4ccc(OCc5c(-c6c(Cl)cccc6Cl)noc5C5CC5)cc4Cl)C3)cc21 | 19 | 99 | 50 | 82 | – | – | – | – | – | – | – | – | – | – | –
CS(=O)(=O)NC(=O)c1ccc(C2CC2c2ccc(OCc3c(-c4c(Cl)cccc4Cl)noc3C3CC3)cc2Cl)cc1 (racemic) | 90 | 100 | 44 | 88 | – | – | – | – | – | – | – | – | – | – | –
O=C(O)c1ccc(C2CC2c2ccc(OCc3c(-c4c(Cl)cccc4Cl)noc3C3CC3)cc2Cl)cc1 (racemic) | 131 | 100 | 76 | 85 | 14 | 30 | 44 | 30 | 85 | 3.6 | 430 | 280 | – | Active | Active

Further lines, with some results ahead:

EC50 (Bile acid receptor [1]) [nM] | Efficacy [2] [%] | EC50 (Bile acid receptor [3]) [nM] | Efficacy [4] [%] | permeability [5] [%] | fold change (FC) [6] | bioavailability [8] [%] | half-life [9] [min] | CL/F [10] [mL/min/kg] | Vd/F [11] [L/kg] | AUC [12] [ng·h/mL] | Cmax [13] [ng/mL] | solubility [15] [µM] | Compound | Activity (Mus musculus [7]) | Activity (Mus musculus [14])
79 | 93 | 102 | 75 | – | – | – | – | – | – | – | – | – | CO[C@]1(c2ccc(OCc3c(-c4c(Cl)cccc4Cl)noc3C3CC3)cc2Cl)C[C@H](c2cccc(C(=O)O)c2)C1 | – | –
219 | 101 | 90 | 88 | – | – | – | – | – | – | – | – | – | O=C(O)c1cccc([C@H]2C[C@@H]2c2ccc(OCc3c(-c4c(Cl)cccc4Cl)noc3C3CC3)cc2Cl)c1 | – | –
29 | 100 | 25 | 79 | 24 | 27 | 49 | 36 | 4.7 | 0.3 | 8600 | 9800 | – | O=C(O)c1cccc([C@H]2C[C@](O)(c3ccc(OCc4c(-c5c(Cl)cccc5Cl)noc4C4CC4)cc3Cl)C2)c1 | Active | Active
24 | 100 | 15 | 89 | 0 | 319 | – | – | – | – | – | – | – | O=C(O)c1cccc([C@H]2C[C@H](c3ccc(OCc4c(-c5c(Cl)cccc5Cl)noc4C4CC4)cc3Cl)C2)c1 | – | –
18 | 100 | 29 | 98 | – | – | – | – | – | – | – | – | – | O=C(O)c1cccc([C@@H]2C[C@H]2c2ccc(OCc3c(-c4c(Cl)cccc4Cl)noc3C3CC3)cc2Cl)c1 | inactive | inactive
77 | 99 | 92 | 88 | – | – | – | – | – | – | – | – | – | O=C(O)c1cccc([C@H]2C[C@@H](c3ccc(OCc4c(-c5c(Cl)cccc5Cl)noc4C4CC4)cc3Cl)C2)c1 | – | –
277 | 94 | 220 | 89 | – | – | – | – | – | – | – | – | – | CCO[C@]1(c2ccc(OCc3c(-c4c(Cl)cccc4Cl)noc3C3CC3)cc2Cl)C[C@H](c2cccc(C(=O)O)c2)C1 | – | –
32 | 102 | 34 | 87 | 17 | 33 | 53 | 60 | 55 | 4.7 | 800 | 1060 | 20 (≈ 11.1 µg/mL) | O=C(O)c1cccc(C2CC2c2ccc(OCc3c(-c4c(Cl)cccc4Cl)noc3C3CC3)cc2Cl)c1 (racemic) | – | –
